Reference: publication PMC7983942 (Clinical Pharmacology and Therapeutics, 2020)
Substitutions are numbered along the chain they refer to. Each block holds one compound with its values, some of them ahead of it.

Columns and labels:
OATP1B1*14 = molecular target: T1, OATP1B1*14 (Homo sapiens, UniProt Q9Y6L6, N130D/P155T); assay: Uptake into OATP1B1 variant-transfected vs wild-type HEK293 cells; assay type: in vitro ADME; conditions: substrate 1 µM; for Uptake ratio as percentage of OATP1B1*14 in the same experiment: OATP1B1*14 (reference); for Uptake ratio (vs. wild‐type HEK293 cells): OATP1B1*14, 2 minutes
T1 sequence (Q9Y6L6 1-691 N130D/P155T): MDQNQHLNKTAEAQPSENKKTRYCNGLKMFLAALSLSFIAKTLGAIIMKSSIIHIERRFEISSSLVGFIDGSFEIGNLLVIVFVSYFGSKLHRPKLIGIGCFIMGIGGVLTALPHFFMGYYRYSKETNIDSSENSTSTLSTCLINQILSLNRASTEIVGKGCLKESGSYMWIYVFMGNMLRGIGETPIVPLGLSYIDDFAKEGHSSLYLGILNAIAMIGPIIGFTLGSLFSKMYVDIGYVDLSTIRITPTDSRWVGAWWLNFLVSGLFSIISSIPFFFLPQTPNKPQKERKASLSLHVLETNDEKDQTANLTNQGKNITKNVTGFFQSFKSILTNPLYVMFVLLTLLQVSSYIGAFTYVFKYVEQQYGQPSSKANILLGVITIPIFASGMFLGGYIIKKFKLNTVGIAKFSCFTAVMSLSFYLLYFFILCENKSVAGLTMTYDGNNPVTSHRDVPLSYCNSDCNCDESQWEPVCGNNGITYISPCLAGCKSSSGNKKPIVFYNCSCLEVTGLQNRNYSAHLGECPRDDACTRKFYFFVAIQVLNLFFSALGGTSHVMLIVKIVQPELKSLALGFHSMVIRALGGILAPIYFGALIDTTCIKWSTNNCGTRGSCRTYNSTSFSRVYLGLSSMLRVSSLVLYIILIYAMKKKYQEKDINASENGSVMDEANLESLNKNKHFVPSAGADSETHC

OATP1B1*5 = molecular target: T2, OATP1B1*5 (Homo sapiens, UniProt Q9Y6L6, V174A); assay: Uptake into OATP1B1 variant-transfected vs wild-type HEK293 cells; assay type: in vitro ADME; conditions: for Uptake ratio (vs. wild‐type HEK293 cells): 2 minutes
T2 sequence (Q9Y6L6 1-691 V174A): T1 sequence (Q9Y6L6 1-691 N130D/P155T) with D130N, T155P, V174A
In short: (§1)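 HEK293 cells stably expressing an OATP1B1 variant, alongside wild-type HEK293, were seeded at 0.5–1.2 × 10⁵ cells/well on poly-D-lysine plates. They grew 48 h at 37°C and 5% CO₂ in DMEM with 10% FBS, 1% pyruvate, nonessential amino acids and GlutaMAX. Substrate was 1 µM (0.5 µM where footnoted) for 2 min, then four ice-cold buffer washes and methanol lysis with internal standard. Uptake ratio (transfected/wild-type) is expressed as % of OATP1B1*14 in the same experiment; n=3 determinations.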

OATP1B1*1A = molecular target: T3, OATP1B1*1A (Homo sapiens, UniProt Q9Y6L6); assay: Uptake into transporter-transfected vs wild-type HEK293 cells; assay type: in vitro ADME; conditions: experiment 3, substrate 1 µM, 2 minutes
T3 sequence (Q9Y6L6 1-691): T1 sequence (Q9Y6L6 1-691 N130D/P155T) with D130N, T155P
In short: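 HEK293 cells stably transfected with OATP1B1*1A, OATP1B3 or OATP2B1, plus wild-type cells, were seeded on poly-D-lysine plates. Culture was 48 h at 37°C in DMEM with 10% FBS, pyruvate, nonessential amino acids and GlutaMAX. Test compound was 1 µM for 2 min; rosuvastatin probe was 1 µM over 2–4 min. Cells were washed four times in ice-cold buffer and lysed in methanol with internal standard. Readouts were uptake ratio versus wild-type and glucuronide/probe ratio of ratios; mean ± SD, n=3 in one experiment.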

OATP1B1*15 = molecular target: T4, OATP1B1*15 (Homo sapiens, UniProt Q9Y6L6, N130D/V174A); assay: Uptake into OATP1B1 variant-transfected vs wild-type HEK293 cells; assay type: in vitro ADME; conditions: for Uptake ratio (vs. wild‐type HEK293 cells): 2 minutes
T4 sequence (Q9Y6L6 1-691 N130D/V174A): T1 sequence (Q9Y6L6 1-691 N130D/P155T) with T155P, V174A
In short: as §1

[1] = Fasting plasma concentrations in healthy volunteers by SLCO1B1 genotype; conditions: for Plasma concentration, ratio to control (95% CI) / Plasma concentration, geometric mean (95% CI): fasting, adjusted for sex; for Mean fasting plasma concentration, lower in women than in men: women vs men, 356 healthy volunteers
OAT2 = molecular target: T5, OAT2 (Homo sapiens, UniProt Q9Y694); assay: Uptake into transporter-transfected vs wild-type HEK293 cells; assay type: in vitro ADME; conditions: cyclic guanosine monophosphate 0.5 µM, two to four minutes
T5 sequence (Q9Y694 1-548): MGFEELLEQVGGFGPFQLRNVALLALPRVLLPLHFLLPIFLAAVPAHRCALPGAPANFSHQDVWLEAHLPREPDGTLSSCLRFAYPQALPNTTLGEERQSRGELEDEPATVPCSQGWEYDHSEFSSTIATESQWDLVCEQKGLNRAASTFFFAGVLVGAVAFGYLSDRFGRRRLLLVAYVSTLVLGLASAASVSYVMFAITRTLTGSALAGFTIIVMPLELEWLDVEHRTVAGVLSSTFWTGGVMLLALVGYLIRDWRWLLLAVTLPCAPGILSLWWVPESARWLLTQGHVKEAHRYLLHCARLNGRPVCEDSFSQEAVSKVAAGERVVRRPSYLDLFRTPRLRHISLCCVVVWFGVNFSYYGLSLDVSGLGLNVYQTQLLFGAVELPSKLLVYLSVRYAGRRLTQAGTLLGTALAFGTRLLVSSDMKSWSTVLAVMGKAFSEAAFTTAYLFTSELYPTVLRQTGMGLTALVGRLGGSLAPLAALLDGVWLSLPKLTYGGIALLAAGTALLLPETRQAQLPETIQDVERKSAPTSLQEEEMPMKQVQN
In short: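 Transfected HEK293 lines were OAT2 and OCT1, each run against wild-type cells, seeded on poly-D-lysine plates. Culture was 48 h at 37°C in DMEM with 10% FBS plus 1% gentamycin, 1% sodium pyruvate and 50 µg/mL hygromycin B. Probes were cyclic GMP 0.5 µM (OAT2) and metformin 20 µM (OCT1), over 2–4 min; test compound was 1 µM for 2 min. After four ice-cold washes and methanol lysis, the uptake ratio versus wild-type and the ratio of ratios were derived; n=3 in one experiment.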

[2] = SLCO1B1 c.521 C/C genotype (n = 13)
[3] = SLCO1B1 c.521 T/C genotype (n = 113)
[4] = SLCO1B1 c.521 T/T genotype (control; n = 230)

Uptake ratio as percentage of OATP1B1*14 in the same experiment (OATP1B1*14; experiment 1): 100%
Uptake ratio as percentage of OATP1B1*14 in the same experiment (OATP1B1*14; experiment 2): 100%
Uptake ratio (vs. wild‐type HEK293 cells) (OATP1B1*14; experiment 1): 3.2 ± 0.1
Uptake ratio (vs. wild‐type HEK293 cells) (OATP1B1*14; experiment 2): 3.1 ± 0.1
Uptake ratio (vs. wild‐type HEK293 cells) (OATP1B1*14; experiment 3): 4.4 ± 0.1
Uptake ratio as percentage of OATP1B1*14 in the same experiment (OATP1B1*5; experiment 1, substrate 1 µM): 56%
Uptake ratio (vs. wild‐type HEK293 cells) (OATP1B1*5; experiment 1, substrate 1 µM): 1.8 ± 0.2
Uptake ratio as percentage of OATP1B1*14 in the same experiment (OATP1B1*5; experiment 2, substrate 1 µM): 61%
Uptake ratio (vs. wild‐type HEK293 cells) (OATP1B1*5; experiment 2, substrate 1 µM): 1.9 ± 0.1
Uptake ratio (vs. wild‐type HEK293 cells) (OATP1B1*1A): 2.7 ± 0.1
Uptake ratio as percentage of OATP1B1*14 in the same experiment (OATP1B1*15; experiment 1, substrate 1 µM): 47%
Uptake ratio (vs. wild‐type HEK293 cells) (OATP1B1*15; experiment 1, substrate 1 µM): 1.5 ± 0.1
Uptake ratio as percentage of OATP1B1*14 in the same experiment (OATP1B1*15; experiment 2, substrate 1 µM): 48%
Uptake ratio (vs. wild‐type HEK293 cells) (OATP1B1*15; experiment 2, substrate 1 µM): 1.5 ± 0.1
Structure (SMILES): CC(C)n1c(/C=C/C(O)CC(O)CC(=O)O)c(-c2ccc(F)cc2)c2ccccc21 (stereo not drawn) [Fluvastatin, fluvastatin]

Plasma concentration, ratio to control (95% CI) ([1]; C/C genotype (n = 13) vs T/T): 1.35 (0.865, 2.11)
Plasma concentration, geometric mean (95% CI) [1, 2]: 567 (367, 876) ng/mL
Plasma concentration, geometric mean (95% CI) [1, 3]: 378 (326, 438) ng/mL
Plasma concentration, geometric mean (95% CI) [1, 4]: 419 (378, 465) ng/mL
Plasma concentration, ratio to control (95% CI) ([1]; T/C genotype (n = 113) vs T/T): 0.900 (0.751, 1.08)
Mean fasting plasma concentration, lower in women than in men [1]: ~ 20%
Structure (SMILES): C[C@H](CCC(=O)NCC(=O)O)[C@H]1CC[C@H]2[C@@H]3[C@H](O)C[C@@H]4C[C@H](O)CC[C@]4(C)[C@H]3CC[C@]12C [GCDCA, Glycochenodeoxycholate]

Plasma concentration, ratio to control (95% CI) ([1]; C/C genotype (n = 13) vs T/T): 1.16 (0.675, 1.98)
Plasma concentration, geometric mean (95% CI) [1, 2]: 141 (83.3, 237) ng/mL
Plasma concentration, geometric mean (95% CI) [1, 3]: 124 (104, 149) ng/mL
Plasma concentration, geometric mean (95% CI) [1, 4]: 122 (107, 138) ng/mL
Plasma concentration, ratio to control (95% CI) ([1]; T/C genotype (n = 113) vs T/T): 1.02 (0.822, 1.27)
Mean fasting plasma concentration, lower in women than in men [1]: ~ 20%
Structure (SMILES): C[C@H](CCC(=O)NCC(=O)O)[C@H]1CC[C@H]2[C@@H]3CC[C@@H]4C[C@H](O)CC[C@]4(C)[C@H]3C[C@H](O)[C@]12C [GDCA, glycodeoxycholate]

Uptake ratio (vs. wild‐type HEK293 cells), probe (OAT2): 23.6 ± 0.58
Structure (SMILES): Nc1nc2c(ncn2[C@@H]2O[C@@H]3COP(=O)(O)O[C@H]3[C@H]2O)c(=O)[nH]1 [cyclic guanosine monophosphate]
